B1: Osa-1-4 twister ribozyme (parent)
chain: CCGCCUAACACUGCCAAUGCCGGUCCCAAGCCCGGAUAAAAGUGGAGGGGGCGG

Variants of: B1
Assay: self-cleavage, relative activity (ratio to wild type); higher = more cleavage; co-transcriptional
Procedure, shortened: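 The 48 positions downstream of the cleavage site in a DNA template for a 54-nucleotide Oryza sativa twister ribozyme carried 97 % wild-type base and 1 % of each other base. After in vitro transcription (2 h, 37 °C) with co-transcriptional self-cleavage, the RNA was reverse-transcribed with a template-switching oligonucleotide, PCR-amplified and deep-sequenced. Relative activity is the fraction cleaved, judged by reads with or without upstream sequence and normalised to wild type.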

Variant	self-cleavage
A41C G44A	0.81
A41C G44C	0.97
A41C G44U	0.9
A40U G48C	0.05
A40U G48A	0.06
A40U G48U	0.04
A40G C25A	0.06
A40G C25G	0.06
A40G C25U	0.14
A41C G50C	0.93
A41C G50U	1
A41C G50A	0.37
A40U G45C	0.06
A40U G45A	0.07
A40U G45U	0.07
A40G C15A	0.13
A40G C15U	0.13
A40G C15G	0.14
A40U A7C	0.04
A40U A7U	0.08
A40U A7G	0.13
A41C G51U	0.16
A41C G51A	0.28
A41C G51C	0.07

Variant	self-cleavage
A41C C31G	0.09
A41C C31U	0.8
A41C C31A	0.04
A40U A8G	0.15
A40U A8U	0.07
A40U A8C	0.05
A40U C52U	0.74
A40U C52A	0.4
A40U C52G	0.46
A40G A8C	0.06
A40G A8U	0.11
A40G A8G	0.18
A40U G44A	0.25
A40U G44C	0.43
A40U G44U	0.26
A40U G30C	0.04
A40U G30U	0.03
A40U G30A	0.03
A40U C32U	0.08
A40U C32G	0.07
A40U C32A	0.07
A40G G51A	0.25
A40G G51C	0.07
A40G G51U	0.12

Variant	self-cleavage
A41C C25G	0.08
A41C C25A	0.08
A41C C25U	0.8
A40U A41C	0.87
A40U A41U	0.83
A40U A41G	0.1
A40G G35C	0.12
A40G G35U	0.69
A40G G35A	0.71
A41C	0.99
A41C C21A	0.45
A41C C21G	0.08
A41C C21U	1.04
A41C C52A	0.94
A41C C52G	1.04
A41C C52U	1.03
A41C A46C	0.05
A41C A46U	0.08
A41C A46G	0.06
A40U U24A	0.06
A40U U24G	0.03
A40U U24C	0.09
A41C A7G	0.18
A41C A7U	0.09

Variant	self-cleavage
A41C A7C	0.05
A41C C20A	0.92
A41C C20U	0.95
A41C C20G	0.13
A40G C31G	0.08
A40G C31U	0.16
A40G C31A	0.03
A40G G47U	0.1
A40G G47A	0.11
A40G G47C	0.06
A40U G42C	0.11
A40U G42U	0.06
A40U G42A	0.1
A41C G22C	0.05
A41C G22U	0.49
A41C G22A	0.8
A40G A41C	0.41
A40G A41G	0.22
A40G A41U	0.91
A40G G50A	0.43
A40G G50C	0.29
A40G G50U	0.54
A40U U18C	0.71
A40U U18G	0.64

Variant	self-cleavage
A40U U18A	0.77
A40U G13U	0.01
A40U G13A	0.06
A40U G13C	0.02
A41C G13C	0.02
A41C G13A	0.08
A41C G13U	0.04
A40U C9U	0.2
A40U C9A	0.09
A40U C9G	0.17
A40G G30A	0.03
A40G G30U	0.05
A40G G30C	0.04
A40U	0.85
A41C G42U	0.11
A41C G42A	0.19
A41C G42C	0.12
A41C C11G	0.24
A41C C11A	0.71
A41C C11U	0.81
A40U G34U	0.18
A40U G34C	0.15
A40U G34A	0.23
A40U G23U	0.05

Variant	self-cleavage
A40U G23A	0.11
A40U G23C	0.04
A40G C11U	0.32
A40G C11G	0.13
A40G C11A	0.14
A41C C32G	0.11
A41C C32A	0.08
A41C C32U	0.09
A40G G53A	0.2
A40G G53C	0.08
A40G G53U	0.12
A41C C33U	0.7
A41C C33G	0.09
A41C C33A	0.13
A40U C25U	0.13
A40U C25A	0.06
A40U C25G	0.05
A41C G48C	0.1
A41C G48A	0.08
A41C G48U	0.07
A40U C11G	0.06
A40U C11U	0.33
A40U C11A	0.1
A40U C27G	0.06

Variant	self-cleavage
A40U C27U	0.1
A40U C27A	0.09
A41C G35A	0.81
A41C G35U	0.76
A41C G35C	0.63
A40G G34U	0.22
A40G G34A	0.44
A40G G34C	0.2
A40G G49U	0.09
A40G G49C	0.07
A40G G49A	0.09
A40U C20U	0.81
A40U C20G	0.07
A40U C20A	0.64
A41C C14U	0.22
A41C C14G	0.15
A41C C14A	0.07
A41C C27A	0.13
A41C C27G	0.06
A41C C27U	0.12
A40U G49A	0.07
A40U G49U	0.08
A40U G49C	0.05

Source: the RNAGym collection of RNA variant scans (doi:10.1002/anie.201605470)
